# Compound activity: PubChem, Johns Hopkins Ion Channel Center
# MrgX1 ag: human MrgX1 receptor agonism, primary screen; MrgX1-HEK293 cells, Fluo-4 calcium fluorescence, agonist mode; stronger effect = higher value; 310,000 tested, 0.44% active; Q96LB2; B-score at 10 µM;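 active = calcium response B-score plate-corrected fluorescence ratio at least 3 library SD, with starting fluorescence B-score inside 5 SD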
# Target sequence (Q96LB2 whole entry, looked up): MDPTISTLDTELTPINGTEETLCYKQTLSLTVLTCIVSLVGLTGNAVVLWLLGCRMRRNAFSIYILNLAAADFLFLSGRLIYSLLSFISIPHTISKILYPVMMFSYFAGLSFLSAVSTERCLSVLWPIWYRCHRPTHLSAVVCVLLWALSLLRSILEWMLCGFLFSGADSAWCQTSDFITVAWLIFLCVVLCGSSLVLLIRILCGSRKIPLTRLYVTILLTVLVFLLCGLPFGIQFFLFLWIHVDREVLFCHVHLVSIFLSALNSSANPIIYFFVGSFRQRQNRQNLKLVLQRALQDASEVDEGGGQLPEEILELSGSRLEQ
#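 System: HEK293 cells stably expressing human MrgX1 receptor; Dosing: test compound in the initial addition of three; Schedule: overnight plating, then 30 min 37 °C plus 30 min room-temperature dye loading; Detection: kinetic calcium dye fluorescence, Fluo-4 NW; Controls: per-plate positive and negative controls for Z′ factor.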
# MrgX1 allo act: human MrgX1 positive allosteric modulation, primary screen | Q96LB2 | MrgX1-HEK293, Fluo-4 calcium flux, FDSS; stronger effect = higher value | B-score at 10 µM | 310,000 tested, 0.63% active | AID 588675;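 active = plate-corrected calcium response at least 3 library SD above typical, normal starting fluorescence, not activating the receptor alone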;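 note: compound read alongside a low EC10 to EC30 dose of BAM8-22 agonist; peak minus trough fluorescence over baseline measured at the second addition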
# RGS4 act: RGS4 potentiation or activation; HEK293 M3R/inducible RGS4, carbachol calcium flux Fluo4; stronger effect = lower value; B-score at 10 µM; 310,000 tested, 0.92% active; AID 463111;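 active = B-score of the integrated calcium signal more than 4 SD below the library mean, with starting fluorescence not abnormally high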;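 note: negative B-score means reduced calcium response which marks RGS4 activation or potentiation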
#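 test system = HEK293 cells with stable M3R and inducible RGS4 | schedule = recording 10 s baseline at 1 Hz, 100 s post-agonist | technique = Fluo4-AM (2 µM) calcium-flux fluorescence, kinetic read | measure = Agonist-evoked peak-minus-minimum fluorescence over baseline, integrated ratio, B score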
# RGS4 block: human RGS4 inhibition; 310,000 tested, 0.45% active; AID 463165; B-score at 10 µM; P49798; HEK293 M3R/RGS4 inducible, Fluo-4 calcium flux; stronger effect = higher value; triggered by carbachol at its EC20;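 active = B-score, a plate-corrected calcium signal, over three deviations above library mean, with baseline fluorescence within five deviations of library mean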;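 note: RGS4 expression induced by doxycycline in cells with stable M3 receptor; B-score is computed from the integrated fluorescence ratio over baseline after carbachol; higher B-score means a larger calcium signal and so more RGS4 inhibition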
# Target sequence (P49798 whole entry, looked up): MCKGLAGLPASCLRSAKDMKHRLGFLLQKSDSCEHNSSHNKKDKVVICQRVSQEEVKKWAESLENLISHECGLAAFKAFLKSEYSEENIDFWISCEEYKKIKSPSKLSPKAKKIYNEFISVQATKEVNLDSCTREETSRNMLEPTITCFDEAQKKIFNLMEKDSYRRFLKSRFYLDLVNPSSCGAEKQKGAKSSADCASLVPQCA
# MrgX1 antag: antagonists of human MrgX1 receptor. MRGX1-HEK293 calcium flux, Fluo-4, BAM8-22 antagonism; stronger effect = lower value. B-score at 10 µM. 310,000 tested, 1.3% active. Q96LB2;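 active = calcium-response B-score plate-corrected more than 3 library SD below zero, starting fluorescence within 5 deviations, no agonist response on first addition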;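 note: peak minus trough fluorescence over baseline after final BAM8-22 challenge near maximal dose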
# RGS4 block valid: validation of RGS4 inhibitors | shares compounds with RGS4 block | HEK293 M3R/RGS4, carbachol calcium Fluo-4 fluorescence; carbachol added at its EC20; 0 = buffer wells, 100 = carbachol control | calcium response, % at 10 µM | 1,700 tested, 65% active | AID 492999;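 active = duplicate-averaged calcium response above the buffer-only control mean plus 5 SD of those controls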;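 note: integrated fluorescence ratio F max minus min over baseline F0; higher response in RGS4-induced cells means RGS4 inhibition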
# RGS4 uninduced: checks RGS4 inhibitor effects in non-induced HEK293 M3R cells; activity (percent), % at 10 µM; shares compounds with RGS4 block; 1,900 tested, 20% active; carbachol calcium Fluo-4; submaximal (EC20) carbachol stimulus; buffer wells 0%, carbachol control wells 100%; call rule not given here;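 note: RGS4 induction absent so cells express M3R without RGS4; higher means more calcium signal and flags a non-specific hit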
# M3R basal Ca ctr: second counter-screen for RGS4 inhibitors: non-induced cells without carbachol; shares compounds with RGS4 block; HEK293 M3R/RGS4 non-induced, Fluo-4 calcium, no carbachol; normalised: buffer wells 0%, carbachol wells 100%; calcium response (agonist-mode artifact), % at 10 µM; 1,900 tested, 22% active;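 active = duplicate-averaged calcium rise in uninduced cells above buffer wells' mean plus 5 SD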
# Starred values were filed as active, the others as inactive; i = inactive; x = no result shown. The list is not random: actives were taken first. Their share in the collection is about 3.5%.
SMILES,MrgX1 ag,MrgX1 allo act,RGS4 act,RGS4 block,MrgX1 antag,RGS4 block valid,RGS4 uninduced,M3R basal Ca ctr
Cc1ccc(C(C)C)c(OCC(O)CNC2CCCC2)c1 (centres undefined),i,i,i,i,i,x,x,x
Clc1ccc(-c2nc(/C=N/N3CCOCC3)c3ccccn23)cc1,i,i,i,i,i,x,x,x
CCC(=O)Nc1cccc(NC(=O)c2ccc3c(c2)OCCO3)c1,i,i,i,i,i,i,i,i
CCOc1ccc(-c2c(C(=O)N/N=C/c3ccc(OC(C)C)cc3)nnn2-c2nonc2N)cc1,i,i,i,i,i,x,i,i
O=C(Cn1nnc2ccccc2c1=O)NC1CCCCC1,i,i,i,i,i,x,x,x
CCOC(=O)[C@@H]1[C@H]2COc3ccccc3[C@@H]2N2C(=O)N(c3ccc(C)cc3)C(=O)[C@]12C,i,i,i,i,i,x,i,i
CCCCSc1nnc(CSc2ncccn2)n1C,i,i,i,i,i,x,x,x
COc1cc(C(=O)NCc2nnc(SCC(=O)Nc3ccc4c(c3)OCO4)o2)cc(OC)c1OC,i,i,i,i,i,x,x,x
CCOC(=O)[C@@H]1[C@H]2COc3cc(OC)ccc3[C@H]2N2C(=O)N(c3cccc(Cl)c3)C(=O)[C@@]12C,i,i,i,i,i,i,i,i
CCCCc1ccc(NC(=O)CN2C(=O)C3CCCCC3C2=O)cc1 (centres undefined),i,i,i,i,i,x,x,x
c1ccc(Nc2nc(N3CCCC3)nc(N3CCOCC3)n2)cc1,i,i,i,i,i,i,i,i
Oc1ccc(/C=N/Nc2ccc(C(F)(F)F)cn2)cc1,i,i,i,i,i,x,i,i
CN(CC(=O)NNC(=O)CNC(=O)c1cccs1)S(=O)(=O)c1ccc(Cl)cc1,i,i,i,i,i,x,x,x
NC(=O)c1cc2ccc(O)cc2oc1=Nc1ccccc1,x,x,i,i,x,i,i,i
CCOC(=O)[C@@H]1[C@H]2COc3ccccc3[C@H]2N2C(=O)N(c3ccc(F)cc3)C(=O)[C@]12C,i,i,i,i,i,i,i,i
COc1ccc(Cl)cc1NC(=O)c1cc(-c2ccc(C)cc2O)n[nH]1,i,i,i,i,i,x,i,i
CCOC(=O)c1sc(Nc2ccccc2)nc1C,i,i,i,i,i,x,x,x
O=C(NCCN1CCOCC1)C1CC(=O)N(c2ccc(Cl)cc2)C1 (centres undefined),i,i,i,i,i,x,x,x
S=C(Nc1ccccc1)Nc1ccc(Cl)cc1Cl,i,i,i,i,i,x,x,x
CC(=O)/C=C/n1c(=S)oc2ccccc21,i,i,i,10*,i,21%*,i,7.0%*
COc1ccc2c(c1OC)C(=O)OC2Nc1nc(-c2ccc([N+](=O)[O-])cc2)cs1 (centres undefined),i,i,i,i,i,i,i,i
COc1ccccc1NC(=O)c1ccccc1C(=O)Nc1ccccc1OC,i,i,i,i,i,x,x,x
CSc1ccc(S(=O)(=O)Nc2ccc(S(=O)(=O)Nc3ccc(C)cc3)cc2)cc1,i,i,i,5*,i,28%*,i,i
O=C(Nc1cccc(S(=O)(=O)N2CCCCCC2)c1)C1=COCCO1,i,i,i,i,i,x,x,x
CN(CCn1ccnc1)Cc1cn(Cc2ccccc2)nc1-c1ccc2c(c1)OCO2,i,i,i,i,i,x,x,x
SMILES,MrgX1 ag,MrgX1 allo act,RGS4 act,RGS4 block,MrgX1 antag,RGS4 block valid,RGS4 uninduced,M3R basal Ca ctr
O=C(CSc1ncn[nH]1)N1N=C2/C(=C/c3ccccc3)CCCC2C1c1ccccc1 (centres undefined),i,i,i,5.1*,i,10%*,i,i
O=C(Nc1nc(-c2ccccc2)cs1)c1ccco1,i,i,i,i,i,x,x,x
Cc1ccc(Cn2nnc3c(=O)[nH]c(C4CCN(C(=O)Cc5cccs5)CC4)nc32)cc1,i,i,i,i,i,x,i,i
CC(C)Sc1cc(N2CCCC2)nc(-c2ccc(F)cc2)n1,i,i,i,9.2*,i,26%*,i,i
Cc1c(C=O)c2ccccc2n1CC(=O)NC(C)c1ccccc1 (centres undefined),i,i,i,i,i,x,x,x
COc1ccc(Cl)cc1NC(=O)c1cc(-c2cc(C)ccc2O)n[nH]1,i,i,i,i,i,i,i,i
COc1ccc(-c2sc3ccccc3c2C#CCO)cc1,i,i,i,i,i,i,i,i
COc1cc2c(cc1OC)-c1cc(Nc3ccc(C)cc3)nc(=O)n1CC2,i,i,i,i,i,x,i,i
Nc1c(S(=O)(=O)c2cccs2)c2nc3ccccc3nc2n1Cc1ccc2c(c1)OCO2,i,i,i,6.9*,i,9.5%*,i,i
COc1ccc(C2=Nn3c(nnc3-c3cccnc3)SC2)cc1OC,i,i,i,i,i,i,i,i
COc1ccc(Nc2cc(Cl)nc(N)n2)cc1OC,i,i,i,6.1*,i,6.0%*,i,i
O=C1N=C2SCCN2/C1=C\c1ccc(Cl)cc1,i,i,i,25*,i,85%*,i,i
Cc1cc(C(=O)Nc2c[nH]c(=O)[nH]c2=O)ccc1[N+](=O)[O-],i,i,i,i,i,x,x,x
CCN(CC)S(=O)(=O)c1cccc(NC(=O)COC(=O)/C=C/c2cccs2)c1,i,i,i,i,i,x,x,x
